Assay results reported in ChEMBL document CHEMBL1124759, “Fluoronaphthyridines and quinolones as antibacterial agents. 2. Synthesis and structure-activity relationships of new 1-tert-butyl 7-substituted derivatives” (J Med Chem, 1990).
≈ marks a conversion by molar mass, not a printed value.

What was measured:
[1] = Tested for aqueous solubility; conditions: aqueous medium
Enterococcus faecalis = test: In vitro minimum inhibitory concentration (MIC) against Enterococcus faecalis A 9808 at 37 degrees C for 18 h.; type: functional
Procedure, shortened: (§1)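 Two-fold serial broth dilution in nutrient broth. Inoculum adjusted to 10^6 cfu/mL. Compounds tested from 0.0005 to 250 µg/mL.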

Escherichia coli [2] = test: In vitro minimum inhibitory concentration (MIC) against Escherichia coli A 15119 at 37 degrees C for 18 h.; type: functional; procedure, shortened: as §1
Enterococcus faecium = test: In vitro minimum inhibitory concentration (MIC) against Enterococcus faecium A 24885 at 37 degrees C for 18 h.; type: functional; procedure, shortened: as §1
Escherichia coli [3] = test: Efficacy on systematic infections against Escherichia coli A 15119 after oral administration in mice; type: functional; conditions: read-out: PD50
Procedure, shortened: (§2)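 Mice given compound orally after lethal systemic infection. Read-out is the oral dose protecting 50% of mice from death (PD50), reported in mg/kg.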

Klebsiella pneumoniae [4] = test: Efficacy on systematic infections against Klebsiella pneumoniae A 9664 after oral administration in mice; type: functional; conditions: read-out: PD50; procedure, shortened: as §2
Klebsiella pneumoniae [5] = test: In vitro minimum inhibitory concentration (MIC) against Klebsiella pneumoniae A 9664 at 37 degrees C for 18 h.; type: functional; procedure, shortened: as §1
Morganella morganii = test: In vitro minimum inhibitory concentration (MIC) against Morganella morganii A 15153 at 37 degrees C for 18 h.; type: functional; procedure, shortened: as §1
Pseudomonas aeruginosa [6] = test: In vitro minimum inhibitory concentration (MIC) against Pseudomonas aeruginosa A 9843 at 37 degrees C for 18 h; type: functional; procedure, shortened: as §1
Pseudomonas aeruginosa [7] = test: Efficacy on systematic infections against Pseudomonas aeruginosa A 9843 after oral administration in mice; type: functional; conditions: read-out: PD50; procedure, shortened: as §2
Staphylococcus aureus [8] = test: Efficacy on systematic infections against Staphylococcus aureus A 9537 after oral administration in mice; type: functional; conditions: read-out: PD50; procedure, shortened: as §2
Staphylococcus aureus [9] = test: In vitro minimum inhibitory concentration (MIC) against Staphylococcus aureus Smith A 9537 at 37 degrees C for 18 hr; type: functional; procedure, shortened: as §1
Serratia marcescens = test: In vitro minimum inhibitory concentration (MIC) against Serratia marcescens A 20019 at 37 degrees C for 18 hr; type: functional; procedure, shortened: as §1
Enterobacter cloacae [10] = test: (§3) In vitro minimum inhibitory concentration (MIC) against Enterobacter cloacae A 9656 at 37 degrees C for 18 h.; type: functional
Escherichia coli [11] = test: In vitro minimum inhibitory concentration (MIC) against Escherichia coli A 15119 at 37 degrees Celsius for 18 h.; type: functional; procedure, shortened: as §1
Enterobacter cloacae [12] = test: as §3; type: functional; procedure, shortened: as §1; remark: listed apart in the source
Enterobacter cloacae [13] = test: In vitro minimum inhibitory concentration (MIC) against Enterobacter cloacae A 9656 at 37 degree C for 18 h.; type: functional; procedure, shortened: as §1
Pseudomonas aeruginosa [14] = test: In vitro minimum inhibitory concentration (MIC) against Pseudomonas aeruginosa A 9843 at 37 degrees Celsius for 18 h; type: functional; procedure, shortened: as §1
Canis familiaris = species: Canis familiaris; conditions: dog, in vivo, po, 25 mg/kg
Klebsiella pneumoniae [15] = test: In vitro minimum inhibitory concentration (MIC) against Klebsiella pneumoniae A 9664 at 37 degrees Celsius for 18 h.; type: functional; procedure, shortened: as §1
Pseudomonas aeruginosa [16] = test: In vitro minimum inhibitory concentration (MIC) against Pseudomonas aeruginosa A 9843 at 37 degree C for 18 h; type: functional; procedure, shortened: as §1
Enterobacter cloacae [17] = test: In vitro minimum inhibitory concentration (MIC) against Enterobacter cloacae A 9656 at 37 degrees Celsius for 18 h.; type: functional; procedure, shortened: as §1

MIC (Enterococcus faecalis) | MIC (Escherichia coli [2]) | MIC (Enterococcus faecium) | MIC (Klebsiella pneumoniae [5]) | MIC (Morganella morganii) | MIC (Staphylococcus aureus [9]) | MIC (Serratia marcescens) | SMILES | MIC (Pseudomonas aeruginosa [6]) | MIC (Enterobacter cloacae [10]) | other results
2 µg/mL (≈ 5.33 µM) | – | 8 µg/mL (≈ 21.3 µM) | 0.5 µg/mL (≈ 1.33 µM) | 1 µg/mL (≈ 2.66 µM) | 0.25 µg/mL (≈ 0.666 µM) | 2 µg/mL (≈ 5.33 µM) | CC1CN(c2cc3c(cc2F)c(=O)c(C(=O)O)cn3C(C)(C)C)CC(C)N1 (stereo not drawn) | 4 µg/mL (≈ 10.7 µM) | – | MIC (Escherichia coli [11]): 0.13 µg/mL (≈ 0.346 µM); MIC (Enterobacter cloacae [12]): 0.13 µg/mL (≈ 0.346 µM)
0.5 µg/mL (≈ 1.38 µM) | 0.5 µg/mL (≈ 1.38 µM) | 2 µg/mL (≈ 5.52 µM) | 2 µg/mL (≈ 5.52 µM) | 4 µg/mL (≈ 11 µM) | 0.13 µg/mL (≈ 0.359 µM) | 4 µg/mL (≈ 11 µM) | CC1CN(c2nc3c(cc2F)c(=O)c(C(=O)O)cn3C(C)(C)C)CCN1 (stereo not drawn) | 8 µg/mL (≈ 22.1 µM) | – | MIC (Enterobacter cloacae [13]): 1 µg/mL (≈ 2.76 µM)
0.5 µg/mL (≈ 1.38 µM) | 0.5 µg/mL (≈ 1.38 µM) | 4 µg/mL (≈ 11.1 µM) | 0.25 µg/mL (≈ 0.692 µM) | 1 µg/mL (≈ 2.77 µM) | 0.06 µg/mL (≈ 0.166 µM) | 2 µg/mL (≈ 5.53 µM) | CC1(N)CCN(c2cc3c(cc2F)c(=O)c(C(=O)O)cn3C(C)(C)C)C1 (stereo not drawn) | – | 0.5 µg/mL (≈ 1.38 µM) | MIC (Pseudomonas aeruginosa [14]): 2 µg/mL (≈ 5.53 µM)
0.5 µg/mL (≈ 1.38 µM) | 0.06 µg/mL (≈ 0.166 µM) | 4 µg/mL (≈ 11 µM) | 0.06 µg/mL (≈ 0.166 µM) | 0.5 µg/mL (≈ 1.38 µM) | 0.015 µg/mL (≈ 0.0414 µM) | 0.5 µg/mL (≈ 1.38 µM) | CC1(N)CCN(c2nc3c(cc2F)c(=O)c(C(=O)O)cn3C(C)(C)C)C1 (stereo not drawn) | – | 0.13 µg/mL (≈ 0.359 µM) | MIC (Pseudomonas aeruginosa [14]): 2 µg/mL (≈ 5.52 µM)
0.13 µg/mL (≈ 0.345 µM) | 0.06 µg/mL (≈ 0.159 µM) | 4 µg/mL (≈ 10.6 µM) | 0.06 µg/mL (≈ 0.159 µM) | 1 µg/mL (≈ 2.66 µM) | 0.06 µg/mL (≈ 0.159 µM) | 1 µg/mL (≈ 2.66 µM) | CCNC1CCN(c2nc3c(cc2F)c(=O)c(C(=O)O)cn3C(C)(C)C)C1 (stereo not drawn) | – | – | MIC (Enterobacter cloacae [17]): 0.25 µg/mL (≈ 0.664 µM); MIC (Pseudomonas aeruginosa [16]): 4 µg/mL (≈ 10.6 µM)

SMILES | MIC (Enterococcus faecalis) | MIC (Escherichia coli [2]) | MIC (Enterococcus faecium) | MIC (Klebsiella pneumoniae [5]) | MIC (Morganella morganii) | MIC (Staphylococcus aureus [9]) | MIC (Serratia marcescens) | MIC (Pseudomonas aeruginosa [6]) | MIC (Enterobacter cloacae [10]) | other results
CC(C)(C)n1cc(C(=O)O)c(=O)c2cc(F)c(N3CCNCC3)cc21 | 1 µg/mL (≈ 2.88 µM) | 0.06 µg/mL (≈ 0.173 µM) | 4 µg/mL (≈ 11.5 µM) | 0.13 µg/mL (≈ 0.374 µM) | 0.25 µg/mL (≈ 0.72 µM) | 0.06 µg/mL (≈ 0.173 µM) | 0.5 µg/mL (≈ 1.44 µM) | 0.5 µg/mL (≈ 1.44 µM) | 0.13 µg/mL (≈ 0.374 µM) | solubility [1]: 130 µg/mL (≈ 374 µM); ED50 (Escherichia coli [3]): 21.7 mg/kg; ED50 (Klebsiella pneumoniae [4]): 10.3 mg/kg; ED50 (Pseudomonas aeruginosa [7]): 29 mg/kg; ED50 (Staphylococcus aureus [8]): 2.4 mg/kg
CC(C)(C)n1cc(C(=O)O)c(=O)c2cc(F)c(N3CCNCC3)nc21 | 0.5 µg/mL (≈ 1.44 µM) | 0.015 µg/mL (≈ 0.0431 µM) | 8 µg/mL (≈ 23 µM) | 0.13 µg/mL (≈ 0.373 µM) | 0.25 µg/mL (≈ 0.718 µM) | 0.06 µg/mL (≈ 0.172 µM) | 0.25 µg/mL (≈ 0.718 µM) | 1 µg/mL (≈ 2.87 µM) | 0.06 µg/mL (≈ 0.172 µM) | solubility [1]: 820 µg/mL (≈ 2350 µM); ED50 (Escherichia coli [3]): 4.7 mg/kg; ED50 (Klebsiella pneumoniae [4]): 4.8 mg/kg; ED50 (Pseudomonas aeruginosa [7]): 10.9 mg/kg; ED50 (Staphylococcus aureus [8]): 1.1 mg/kg; AUC (Canis familiaris): 50 µg·h/mL
CC(C)(C)n1cc(C(=O)O)c(=O)c2cc(F)c(N3CCNC(CF)C3)nc21.CS(=O)(=O)O (stereo not drawn) | 4 µg/mL | 0.13 µg/mL | 16 µg/mL | – | 1 µg/mL | 0.13 µg/mL | 1 µg/mL | – | 0.06 µg/mL | MIC (Klebsiella pneumoniae [15]): 0.13 µg/mL; MIC (Pseudomonas aeruginosa [16]): 4 µg/mL
